In ChEMBL document CHEMBL2380254, “Optimization of tocotrienols as antiproliferative and antimigratory leads” (Eur J Med Chem, 2013) one finds GI50, growth and IC50 data, which are given here for four compounds.

The structures appear in SMILES notation.

Assay [1] has as its system RPMI-8226. Description: Growth inhibition of human RPMI8226 cells after 48 hrs by sulforhodamine B assay. Type of assay: functional. The settings on record: RPMI-8226, 48 h. The method, boiled down:
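NCI-60 suspension lines in RPMI 1640 with 5% FBS and 2 mM L-glutamine, preincubated 24 h. A five-concentration 10-fold series (0.001–100 µM) was given for 48 h at 37 °C. Settled cells were fixed with 80% TCA (16% final), stained with SRB, and read at 515 nm. GI50 was taken where 100×(T−T0)/(C−T0)=50, with T0 plates fixed at drug addition.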

In assay [2] the test system is T47D. Briefly: Growth inhibition of human T47D cells assessed as cell growth at 10 uM after 48 hrs by sulforhodamine B assay. The settings on record: read-out: Activity. Type of assay: functional. The method, boiled down: (§1)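 Single-dose NCI-60 test at 10 µM. Cells were grown in RPMI 1640 with 5% FBS and 2 mM L-glutamine, preincubated 24 h, with T0 plates TCA-fixed. Exposure was 48 h at 37 °C, 5% CO2. Cells were fixed with cold TCA (final 10%, 4 °C, 60 min), stained with SRB and read at 515 nm. Percent growth was taken relative to T0 and untreated control; negative values denote cell kill.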
In general terms: Sulforhodamine B stains cellular protein and so reports cell mass.

Assay [3] deals with PC-3. Briefly: Growth inhibition of human PC3 cells after 48 hrs by sulforhodamine B assay. The settings on record: PC-3, 48 h. Type of assay: functional. The method, boiled down: (§2)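 NCI-60 panel cells grown in RPMI 1640 with 5% FBS and 2 mM L-glutamine, seeded at 5000–40,000 cells/well and preincubated 24 h. Five 10-fold dilutions (0.001–100 µM) from DMSO stocks were added for 48 h at 37 °C. Adherent cells were fixed with cold TCA (10% final) for 60 min at 4 °C, stained with 0.4% SRB, and read at 515 nm. GI50 was set where 100×(T−T0)/(C−T0)=50.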

The subject of assay [4] is NCI-H226. Briefly: Growth inhibition of human NCI-H226 cells after 48 hrs by sulforhodamine B assay. In kind it is functional. The settings on record: NCI-H226, 48 h. Summed up:
as §2

A short description of assay [5]: Growth inhibition of human NCI-ADR-RES cells after 48 hrs by sulforhodamine B assay. In kind it is functional. The method, boiled down: as §2
Assay [6] deals with SK-MEL-2. Description: Growth inhibition of human SK-MEL-2 cells after 48 hrs by sulforhodamine B assay. In kind it is functional. The settings on record: SK-MEL-2, 48 h. The method, boiled down:
as §2

The subject of assay [7] is T47D. Description: Growth inhibition of human T47D cells after 48 hrs by sulforhodamine B assay. Type of assay: functional. The method, boiled down:
(§3)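 NCI-60 five-dose screen. Cells were grown in RPMI 1640 with 5% FBS and 2 mM L-glutamine, plated at 5000–40,000 cells/well and incubated 24 h before dosing, with T0 plates TCA-fixed. DMSO stocks were diluted to doses of […] and exposed 48 h at 37 °C, 5% CO2. Cells were fixed with cold TCA (final 10%, 60 min, 4 °C), stained with 0.4% SRB in 1% acetic acid for 10 min, solubilized in 10 mM trizma base and read at 515 nm. GI50 is where 100×(T−T0)/(C−T0)=50.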

The subject of assay [8] is IGROV-1. Description: Growth inhibition of human IGROV1 cells assessed as cell growth at 10 uM after 48 hrs by sulforhodamine B assay. The settings on record: IGROV-1, 48 h, read-out: Activity. Type of assay: functional. The method, boiled down:
(§4)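 NCI-60 single-dose screen at 10 µM: cells in RPMI 1640 with 5% FBS, preincubated 24 h, then exposed 48 h at 37 °C. TCA fixation (16% final for suspension cells), SRB staining, absorbance 515 nm. Percent growth relative to time-zero and untreated control plates; negative values indicate cell kill.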

Assay [9] concerns HCT-116. Briefly: Growth inhibition of human HCT116 cells assessed as cell growth at 10 uM after 48 hrs by sulforhodamine B assay. The settings on record: HCT-116, 48 h, read-out: Activity. In kind it is functional. The method, boiled down: as §4
Assay [10] relates to TK-10. Description: Growth inhibition of human TK10 cells assessed as cell growth at 10 uM after 48 hrs by sulforhodamine B assay. The settings on record: TK-10, 48 h, read-out: Activity. Type of assay: functional. Summed up: as §1
Assay [11] relates to DU-145. Briefly: Growth inhibition of human DU145 cells assessed as cell growth at 10 uM after 48 hrs by sulforhodamine B assay. The settings on record: DU-145, 48 h, read-out: Activity. In kind it is functional. Summed up:
as §4

Assay [12] deals with NCI-H460. Description: Growth inhibition of human NCI-H460 cells after 48 hrs by sulforhodamine B assay. In kind it is functional. The settings on record: NCI-H460, 48 h. The method, boiled down:
as §2

Assay [13] has as its system SN12C. Description: Growth inhibition of human SN12C cells after 48 hrs by sulforhodamine B assay. In kind it is functional. Summed up:
as §3

In assay [14] the test system is NCI-H226. Description: Growth inhibition of human NCI-H226 cells assessed as cell growth at 10 uM after 48 hrs by sulforhodamine B assay. In kind it is functional. The settings on record: NCI-H226, 48 h, read-out: Activity. Summed up:
(§5)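 Single-dose NCI-60 screen: adherent cells in RPMI 1640 with 5% FBS were exposed to 10 µM for 48 h at 37 °C after a 24 h preincubation. They were fixed in situ with cold TCA (10% final), stained with 0.4% SRB in 1% acetic acid, solubilized in 10 mM Tris base, and read at 515 nm. Percent growth was taken relative to time-zero and control plates.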

Assay [15] concerns SF-295. Description: Growth inhibition of human SF295 cells assessed as cell growth at 10 uM after 48 hrs by sulforhodamine B assay. The settings on record: SF-295, 48 h, read-out: Activity. Type of assay: functional. The method, boiled down:
as §5

The subject of assay [16] is U-251. Briefly: Growth inhibition of human U251 cells assessed as cell growth at 10 uM after 48 hrs by sulforhodamine B assay. In kind it is functional. The settings on record: U-251, 48 h, read-out: Activity. The method, boiled down: as §1
In assay [17] the test system is MCF7. Briefly: Growth inhibition of human MCF7 cells assessed as cell growth at 10 uM after 48 hrs by sulforhodamine B assay. Type of assay: functional. The settings on record: MCF7, 48 h, read-out: Activity. Summed up:
as §5

Assay [18] has as its system KM12. Briefly: Growth inhibition of human KM12 cells after 48 hrs by sulforhodamine B assay. In kind it is functional. The settings on record: KM12, 48 h. Summed up: (§6)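 NCI-60 screen: cells in RPMI 1640 with 5% FBS and 2 mM glutamine, 5000–40,000 cells/well, preincubated 24 h. Five concentrations (10-fold dilutions; 100 to 0.001 µM) applied for 48 h at 37 °C. TCA fixation, SRB stain, absorbance at 515 nm. Time-zero plates included; GI50 where 100×(T−T0)/(C−T0)=50.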

The test system of assay [19] is HCT-15. Briefly: Growth inhibition of human HCT15 cells after 48 hrs by sulforhodamine B assay. The settings on record: HCT-15, 48 h. Type of assay: functional. Summed up: as §6
The subject of assay [20] is KM12. Briefly: Growth inhibition of human KM12 cells assessed as cell growth at 10 uM after 48 hrs by sulforhodamine B assay. The settings on record: KM12, 48 h, read-out: Activity. Type of assay: functional. Summed up: as §4
Assay [21] can be described thus: Antiproliferative activity against mouse +SA cells by MTT assay. In kind it is functional, cell-based. The settings on record: +SA cell. The method, boiled down: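 Mouse +SA mammary epithelial cells in serum-free DMEM/F12 with BSA, transferrin, insulin and EGF. Compounds from DMSO stock conjugated to BSA (overnight, 37 °C); 0–40 µM, final DMSO <0.1%. MTT 0.42 mg/mL for 4 h at 37 °C, isopropanol solubilization, OD 570 nm. Cell number from a standard curve; IC50 by non-linear regression.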
On the technique in general: Tetrazolium dyes change colour on reduction, which living cells bring about.

For assay [22], the system named is SF-295. Description: Growth inhibition of human SF295 cells after 48 hrs by sulforhodamine B assay. Type of assay: functional. The settings on record: SF-295, 48 h. Summed up:
as §2

For assay [23], the system named is K562. Briefly: Growth inhibition of human K562 cells assessed as cell growth at 10 uM after 48 hrs by sulforhodamine B assay. Type of assay: functional. The settings on record: K562, 48 h, read-out: Activity. The method, boiled down: as §4

In general, GI50 refers to the concentration at which growth is held to half of that of the control. Read a high GI50 as lower sensitivity of the cells. As usually defined, the IC50 is the point on the concentration scale where inhibition reaches its midpoint. Low readings indicate greater potency in that assay, high ones weaker potency in that assay. For the compound `CC(C)=CCC/C(C)=C/CC/C(C)=C/CC[C@]1(C)CCc2c3c(cc(C)c2O1)OCN(CCCCCCO)C3`, the GI50 in [1] was determined as 1110 nM; in assay [3], 1240 nM; in [4], 5.27 µM; in assay [5], 1130 nM; in assay [6] it was 5.66 µM; in assay [7], 1760 nM. Besides, the GI50 in [12] was found to be 692 nM; in [13], 2060 nM; in assay [18], 609 nM; in assay [19], 1100 nM; in [22], 602 nM. Further, the growth at 10 µM in assay [2] was -51.6%; in [8], -73.7%; in assay [9] it was -97.3%; in assay [10], 88.4%; in [11], 10.7%; in [14], 92.5%. Besides, the growth at 10 µM in assay [15] was -74.7%; in [16] it was -91.9%; in assay [17], -90.4%; in [20], -79.1%. For the same compound, in assay [21], the IC50 came out at 1300 nM.
For `CC(C)=CCC/C(C)=C/CC/C(C)=C/CC[C@]1(C)CCc2c3c(c(C)c(C)c2O1)OCN(CCCCCCCCCCO)C3`, the growth at 10 µM in [2] was 85.2%; in assay [8], 102%; in assay [9] it was 78.4%; in [10] it was 99.4%; in assay [11] it was 67%; in assay [14], 92.6%. In addition, the growth at 10 µM stood at 111% in assay [15]; 78.7% in assay [16]; 93.4% in [17]; 77.6% in [23]; 89.1% in [20]. Also, in assay [21], 4400 nM corresponded to half-maximal inhibition (IC50).
For the compound `CC(C)=CCC/C(C)=C/CC/C(C)=C/CC[C@]1(C)CCc2c3c(cc(C)c2O1)OCN(CCCCCCCCCCCCO)C3`, the growth at 10 µM worked out at 78.5% in assay [2]; 72.5% in [8]; 51.6% in assay [9]; 58.4% in assay [10]; 85.4% in [11]; 80.6% in [14]. The growth at 10 µM in assay [15] amounted to 93.3%; in assay [16], 59.1%; in assay [17], 26.3%; in [23], 47.4%; in assay [20], 61.1%. In addition, the IC50 in assay [21] stood at 2000 nM.
On to `CC(C)=CCC/C(C)=C/CC/C(C)=C/CC[C@]1(C)CCc2c3c(c(C)c(C)c2O1)OCN(CCc1ccc(O)cc1)C3`, for which the growth at 10 µM in [2] came to 93.7%; in assay [8], 67.7%; in [9], 37.7%; in [10] it was 106%; in [11], 107%; in [14], 111%. For the same compound, the growth at 10 µM was 100% in assay [15]; 81.8% in [16]; 16.9% in assay [17]; 54.9% in assay [23]; 65.6% in [20]. In assay [21], the half-maximal inhibitory concentration (IC50) turned out to be 1500 nM.
